# Measured values: ChEMBL document CHEMBL5316292 (J Med Chem, 2023)
# pEC50, pIC50, pKd: −log10 of the molar value. Activity calls are given as the source filed them. The calls are words filed in the database; no cut-off is given here.
# Legend:
# [1] = molecular target: T1, Bromodomain-containing protein 3 (Homo sapiens, UniProt Q15059); experiment: Binding affinity to 6His-tagged BRD3-BD1 (unknown origin) by MST assay
# In short: (§1)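 His6-tagged BD (80 nM) after size-exclusion, labelled 1:1 with 10 nM Red-tris-NTA in PBST (0.05% Tween-20) for 30 min at room temperature, then centrifuged. Mixed with an equal volume of serially diluted compound. Thermophoresis read at 40% LED/MST power. Triplicate data curve-fitted, error as SEM.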
# Target sequence in this assay (Q15059 whole entry): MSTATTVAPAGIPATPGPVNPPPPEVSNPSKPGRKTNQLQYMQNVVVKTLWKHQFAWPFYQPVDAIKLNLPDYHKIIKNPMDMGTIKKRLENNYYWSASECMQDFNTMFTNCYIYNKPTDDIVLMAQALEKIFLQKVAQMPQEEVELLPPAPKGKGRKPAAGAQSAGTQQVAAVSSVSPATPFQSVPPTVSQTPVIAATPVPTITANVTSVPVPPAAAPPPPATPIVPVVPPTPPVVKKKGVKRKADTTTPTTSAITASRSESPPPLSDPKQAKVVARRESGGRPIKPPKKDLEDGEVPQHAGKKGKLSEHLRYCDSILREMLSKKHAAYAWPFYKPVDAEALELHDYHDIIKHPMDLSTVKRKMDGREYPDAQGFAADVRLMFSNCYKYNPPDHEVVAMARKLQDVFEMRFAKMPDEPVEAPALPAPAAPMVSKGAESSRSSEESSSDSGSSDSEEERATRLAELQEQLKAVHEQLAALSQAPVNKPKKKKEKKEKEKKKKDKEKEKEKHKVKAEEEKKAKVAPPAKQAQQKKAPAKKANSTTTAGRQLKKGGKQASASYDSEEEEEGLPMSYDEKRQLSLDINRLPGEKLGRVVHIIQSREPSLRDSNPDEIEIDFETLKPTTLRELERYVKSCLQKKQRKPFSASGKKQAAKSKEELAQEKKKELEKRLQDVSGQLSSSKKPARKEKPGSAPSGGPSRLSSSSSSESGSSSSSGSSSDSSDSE
# [2] = molecular target: T2, Bromodomain-containing protein 4 (Homo sapiens, UniProt O60885); experiment: Induction of BRD4 degradation in human MDA-MB-231 cells at 10 uM incubated for 8 hrs in presence of MG132 by immunoblotting analysis; assay type: cell-based
# [3] = Antiproliferative activity against human Androgen-resistant 22Rv1 cells assessed as reduction in cell viability measured after 72 hrs by MTS assay; assay type: functional, cell-based; conditions: 22Rv1, 72 h
# In short: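 MTS viability assay run in triplicate wells. Serial dilutions in DMSO were given, with DMSO as negative control and doxorubicin as positive control, and incubated 72 h. MTS reagent was added for 2 h and absorbance read at 490 nm. % cytotoxicity = (A_medium − A_treatment)/A_medium × 100. EC50 ± SD was taken from dose-response curves of at least three independent experiments.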
# [4] = molecular target: T3, Bromodomain testis-specific protein (Homo sapiens, UniProt Q58F21); experiment: Binding affinity to human partial length BRDT BD1 (N21 to E137 residues) expressed in bacterial expression system assessed as change in melting temperature at 50 uM at 20 to 85 degreeC by SYPRO orange staining based thermal shift assay
# In short: (§2)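 DSF thermal shift. 10 µM BD in 50 mM HEPES, 500 mM NaCl pH 7.5, with 50 µM compound or DMSO-matched control and 1:1000 Sypro Orange (ex 465/em 590 nm). Ramp 20–85 °C at 0.03 °C/s. Tm taken as the midpoint between fluorescence max and min. At least three independent experiments, SEM in °C.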
# [5] = molecular target: T2, Bromodomain-containing protein 4; experiment: Induction of BRD4 degradation in human PC-3 cells incubated for 16 hrs by immunoblotting analysis; assay type: cell-based
# In short: (§3)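 MDA-MB-231 or PC-3 cells at 50% confluence in DMEM/10% FBS/pen-strep, treated 16 h with doses falling tenfold from 10 µM to 1 nM. RIPA lysates immunoblotted for BRD2, BRD3 and BRD4 with GAPDH as control. DC50 derived from band densitometry. SEM, n = 2.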
# [6] = molecular target: T1, Bromodomain-containing protein 3; experiment: Binding affinity to human partial length BRD3 BD1 (P24 to E144 residues) expressed in bacterial expression system using H4K5acIC8acK12acK16ac-biotinylated peptide as substrate preincubated for 30 mins followed by substrate addition by AlphaScreen assay
# In short: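 AlphaScreen. Biotinylated H4K5acK8acK12acK16ac peptide added at equal concentration to protein for 30 min. Donor and acceptor beads (25 µg/mL each) added, ≥1 h in the dark. Triplicate, curve-fitted, SEM.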
# Target sequence in this assay (Q15059 whole entry): as above
# [7] = molecular target: T3, Bromodomain testis-specific protein; experiment: Binding affinity to human partial length BRDT BD2 (K250 to E382 residues) expressed in bacterial expression system assessed as change in melting temperature at 50 uM at 20 to 85 degreeC by SYPRO orange staining based thermal shift assay; in short: as §2
# DU-145 = experiment: Antiproliferative activity against AR-negative human DU-145 cells assessed as reduction in cell viability measured after 72 hrs by MTS assay; conditions: DU-145, 72 h
# VCaP [8] = experiment: Downregulation of TMPRSS2 gene levels in human VCaP cells incubated for 24 hrs by qRT-PCR analysis; assay type: functional, cell-based; conditions: dose 25-2500 nM
# In short: (§4)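 VCaP cells grown to 50% confluence, then treated with compound or DMSO (Methods state 16 h, legend states 24 h). Total RNA isolated, cDNA made from 1 µg RNA, SYBR Green qPCR run in triplicate. Expression by ΔΔCt, normalised to GAPDH. Three independent experiments, SEM.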
# VCaP [9] = experiment: Antiproliferative activity against AR-positive human VCaP cells assessed as reduction in cell viability measured after 72 hrs by MTS assay; assay type: functional, cell-based
# In short: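 VCaP cells in 96-well plates, compound serially diluted in DMSO and run in triplicate wells for 72 h. MTS reagent added for 2 h, absorbance read at 490 nm. % cytotoxicity = (A_medium − A_treatment)/A_medium × 100. EC50 and SD taken from dose-response curves, at least three independent experiments.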
# [10] = molecular target: T4, Bromodomain-containing protein 2 (Homo sapiens, UniProt P25440); experiment: Binding affinity to human partial length BRD2 BD1 (K71 to N194 residues) expressed in bacterial expression system assessed as change in melting temperature at 50 uM at 20 to 85 degreeC by SYPRO orange staining based thermal shift assay; in short: as §2
# Target sequence in this assay (P25440 whole entry, looked up, the tested form may be a part): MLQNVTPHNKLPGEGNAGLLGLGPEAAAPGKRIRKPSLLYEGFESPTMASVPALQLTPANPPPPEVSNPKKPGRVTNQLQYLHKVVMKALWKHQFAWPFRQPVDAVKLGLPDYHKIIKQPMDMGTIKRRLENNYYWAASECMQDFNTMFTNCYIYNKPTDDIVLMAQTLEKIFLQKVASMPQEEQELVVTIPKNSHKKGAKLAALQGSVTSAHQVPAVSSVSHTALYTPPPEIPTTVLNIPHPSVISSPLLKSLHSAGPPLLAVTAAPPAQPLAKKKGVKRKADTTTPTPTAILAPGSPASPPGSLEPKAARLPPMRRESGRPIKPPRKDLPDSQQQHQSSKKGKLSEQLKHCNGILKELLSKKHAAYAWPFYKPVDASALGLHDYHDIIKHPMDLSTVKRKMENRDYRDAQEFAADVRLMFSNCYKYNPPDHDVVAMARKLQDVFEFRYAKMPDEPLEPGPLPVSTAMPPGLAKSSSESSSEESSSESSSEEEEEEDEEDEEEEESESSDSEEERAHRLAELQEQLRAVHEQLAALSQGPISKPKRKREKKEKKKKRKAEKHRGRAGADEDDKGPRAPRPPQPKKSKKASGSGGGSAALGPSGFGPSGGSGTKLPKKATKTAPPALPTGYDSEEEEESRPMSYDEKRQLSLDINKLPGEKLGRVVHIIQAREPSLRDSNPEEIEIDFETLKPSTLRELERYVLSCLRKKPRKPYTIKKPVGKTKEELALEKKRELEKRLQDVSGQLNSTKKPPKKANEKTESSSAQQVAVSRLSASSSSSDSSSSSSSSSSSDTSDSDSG
# [11] = molecular target: T1, Bromodomain-containing protein 3; experiment: Induction of BRD3 degradation in human MDA-MB-231 cells at 0.025 to 2.5 uM incubated for 24 hrs by qRT-PCR analysis; assay type: cell-based; conditions: dose 0.025-2.5 µM
# In short: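 MDA-MB-231 cells treated for 24 h at doses rising tenfold from 25 nM to 2.5 µM. Gene expression measured by qRT-PCR. SEM, n = 3.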
# Target sequence in this assay (Q15059 2-726 limits assumed): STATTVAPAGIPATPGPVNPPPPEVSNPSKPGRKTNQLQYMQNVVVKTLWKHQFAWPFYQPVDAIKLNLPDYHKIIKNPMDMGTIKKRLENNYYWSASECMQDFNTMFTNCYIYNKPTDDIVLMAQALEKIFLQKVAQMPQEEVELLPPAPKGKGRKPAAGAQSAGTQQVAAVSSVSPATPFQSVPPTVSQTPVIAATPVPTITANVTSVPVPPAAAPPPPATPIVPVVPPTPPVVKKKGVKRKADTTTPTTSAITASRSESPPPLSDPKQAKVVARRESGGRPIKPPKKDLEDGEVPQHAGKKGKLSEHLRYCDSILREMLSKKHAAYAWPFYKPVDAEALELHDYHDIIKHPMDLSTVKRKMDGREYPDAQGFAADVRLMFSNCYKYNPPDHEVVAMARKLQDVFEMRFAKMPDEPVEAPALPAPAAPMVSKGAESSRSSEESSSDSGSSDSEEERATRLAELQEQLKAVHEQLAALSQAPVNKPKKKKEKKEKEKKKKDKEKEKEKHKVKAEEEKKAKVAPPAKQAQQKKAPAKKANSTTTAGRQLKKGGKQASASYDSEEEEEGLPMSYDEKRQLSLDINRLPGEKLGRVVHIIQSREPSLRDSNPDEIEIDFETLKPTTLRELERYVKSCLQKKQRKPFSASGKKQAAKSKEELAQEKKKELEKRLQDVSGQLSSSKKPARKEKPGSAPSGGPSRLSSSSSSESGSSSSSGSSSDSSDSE
# [12] = molecular target: T1, Bromodomain-containing protein 3; experiment: Induction of BRD3 degradation in human MDA-MB-231 cells at 10 uM by immunoblotting analysis; assay type: cell-based; conditions: time 8.0 hrs
# Target sequence in this assay (Q15059 2-726 limits assumed): as above
# [13] = Induction of degradation in human PC-3 cells incubated for 16 hrs by immunoblotting analysis
# [14] = molecular target: T2, Bromodomain-containing protein 4; experiment: Binding affinity to human partial length BRD4 BD2 (K333 to E460 residues) expressed in bacterial expression system using H4K5acIC8acK12acK16ac-biotinylated peptide as substrate preincubated for 30 mins followed by substrate addition by AlphaScreen assay
# [15] = molecular target: T1, Bromodomain-containing protein 3; experiment: Induction of BRD3 degradation in human MDA-MB-231 cells incubated for 16 hrs by immunoblotting analysis; assay type: cell-based; in short: as §3
# [16] = molecular target: T2, Bromodomain-containing protein 4; experiment: Binding affinity to human partial length BRD4 BD1 (N44 to E168 residues) expressed in bacterial expression system using H4K5acIC8acK12acK16ac-biotinylated peptide as substrate preincubated for 30 mins followed by substrate addition by AlphaScreen assay
# [17] = molecular target: T1, Bromodomain-containing protein 3; experiment: Binding affinity to 6His-tagged BRD3-BD2 (unknown origin) by MST assay; in short: as §1
# Target sequence in this assay (Q15059 whole entry): as the sequence (Q15059 whole entry) above
# VCaP [18] = experiment: Downregulation of AR […] expression in human VCaP cells incubated for 24 hrs by qRT-PCR analysis; assay type: functional, cell-based; conditions: dose 25-2500 nM; in short: as §4
# [19] = molecular target: T4, Bromodomain-containing protein 2; experiment: Induction of BRD2 degradation in human MDA-MB-231 cells assessed as decrease in BET half life at 10 uM incubated for 8 hrs in presence of cycloheximide by immunoblotting analysis; assay type: cell-based
# In short: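 MDA-MB-231 time-course. Cells given 50 µg/mL cycloheximide plus DMSO, or 50 µg/mL cycloheximide plus 10 µM compound. RIPA lysates immunoblotted for BRD2, BRD3 and BRD4 with GAPDH as control.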
# Target sequence in this assay (P25440 whole entry, looked up, the tested form may be a part): as the sequence (P25440 whole entry, looked up, the tested form may be a part) above
# [20] = molecular target: T4, Bromodomain-containing protein 2; experiment: Induction of BRD2 degradation in human PC-3 cells incubated for 16 hrs by immunoblotting analysis; assay type: cell-based; in short: as §3
# Target sequence in this assay (P25440 whole entry, the tested form may be a part): as the sequence (P25440 whole entry, looked up, the tested form may be a part) above
compound,measurement,setting,value
CC(=O)OC[C@]12CC[C@H]3[C@@H](C[C@H]4O[C@]45CC=CC(=O)[C@]35C)[C@]1(O)CC[C@@]2(O)[C@@](C)(O)[C@H]1CC(C)=C(C)C(=O)O1,pKd,[1],7.85
same,Activity,[2],inactive
same,pEC50,[3],7.52
same,ΔTm,[4],9.57 °C
same,Activity,[5],Dose-Dependent Effect
same,DC50,[5],56.7 nM
same,pIC50,[6],8.15
same,ΔTm,[7],7.58 °C
same,pEC50,DU-145,6.58
same,Activity,VCaP [8],Dose-Dependent Effect
same,pEC50,VCaP [9],7.52
same,ΔTm,[10],10.4 °C
same,Activity,[11],inactive
same,Activity,[12],Active
same,Activity,[13],Dose-Dependent Effect
same,pIC50,[14],6.85
same,Activity,[15],Dose-Dependent Effect
same,DC50,[15],23.9 nM
same,pIC50,[16],7.75
same,pKd,[17],6.83
same,Activity,VCaP [18],Dose-Dependent Effect
same,Activity,[19],Active
same,DC50,[20],> 10000 nM
